FN deposition inh = fibronectin deposition inhibition | AID 743247 | AH1F fibroblasts, Alexa488-fibronectin deposition fluorescence, overnight | 350,000 compounds, 0.086% hits | inhibition, % at 12.6 µM;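 active = mean inhibition across replicates of 30% or more, regardless of how many single replicates reach that level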;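 also: positive control wells lacked labelled fibronectin entirely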
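Test system: AH1F fibroblast monolayer depositing Alexa488-labelled fibronectin into matrix. Input: 10000 cells per well. Technique: fluorescence, ex 485 nm, em 525 nm. Buffer or medium: DMEM plus 2% serum, read in PBS. Timing: 1 h cell adhesion before compound, then overnight fibronectin incubation. Compound: single dose, pinned. Read-out basis: inhibition from reduced deposited-fibronectin fluorescence.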
PglD inh = blocks C. jejuni PglD acetyltransferase activity; purified PglD enzyme, DTNB colorimetric CoA detection; inhibition, % at 12.5 µM; 360,000 compounds, 0.098% hits; AID 602405; in the data active = inhibition above about 16%, passing the limit was not always enough
Rtt109 HAT inh = blocks Candida albicans Rtt109/Vps75 acetyltransferase activity. Q5AAJ8. purified Rtt109/Vps75, ThioGlo CoA-SH fluorescence, 4 h. inhibition, % at 34.9 µM. 330,000 compounds, 0.16% hits. AID 540336;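 active = inhibition of at least 50% in every replicate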
Target sequence (Q5AAJ8 whole entry, looked up): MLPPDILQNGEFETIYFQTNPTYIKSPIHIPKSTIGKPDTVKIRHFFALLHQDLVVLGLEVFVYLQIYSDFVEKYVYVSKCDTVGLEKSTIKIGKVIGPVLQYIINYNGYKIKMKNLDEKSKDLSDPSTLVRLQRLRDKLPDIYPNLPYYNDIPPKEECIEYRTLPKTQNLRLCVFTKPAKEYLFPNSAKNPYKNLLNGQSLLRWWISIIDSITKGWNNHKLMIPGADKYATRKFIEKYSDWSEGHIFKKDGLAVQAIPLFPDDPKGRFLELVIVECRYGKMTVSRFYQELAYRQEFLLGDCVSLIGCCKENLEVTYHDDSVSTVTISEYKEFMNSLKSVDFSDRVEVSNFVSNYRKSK
CSC inhib = blocks cancer stem cells. 300,000 compounds, 1.1% hits. cancer stem cell-like cells viability, luminescence. inhibition, % at 7.5 µM; in the data active = inhibition above about 75%; tested in HMLE shEcad cells
PfHsp90 set2 = inhibits growth of yeast expressing Plasmodium falciparum Hsp90; S. cerevisiae expressing PfHsp90, BacTiter-Glo ATP, 48 h; yeast lacking PDR1 and PDR3 efflux regulators; inhibition, % at 9.4 µM; 310,000 compounds, 0.32% hits;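 active = every replicate shows inhibition above about 80%, whatever the replicate mean, limit read from the data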;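 also: 0% = DMSO neutral controls and 100% = 20 µM radicicol positive controls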
SKKanGAS inh = SKKanGAS growth inhibition. AID 1662. 300,000 compounds, 1.3% hits. inhibition, % at 7.5 µM. S. pyogenes SKKanGAS, kanamycin growth, BacTiter-Glo, 6 h;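 active = mean replicate score, as percent of positive control median, at least 50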;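 also: strain carries kanamycin resistance gene driven by streptokinase promoter and grows in 40 µg/ml kanamycin; loss of luminescence reflects streptokinase promoter inhibition or plain growth inhibition; 0% = median of DMSO wells and 100% = positive control at its reference dose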
Numbers without * were called inactive; / = not tested or not shown. Only some compounds are listed: those with a hit (about 1.7% of all), similar ones and a draw of the others.

SMILES	FN deposition inh	PglD inh	Rtt109 HAT inh	CSC inhib	PfHsp90 set2	SKKanGAS inh
CC(=O)/C(=N/Nc1ccccc1)Sc1nnc(C(O)c2ccccc2)n1-c1ccccc1 (centres undefined)	-9	0	57*	-6	-9	0
Cc1c(/C=N\NC(=O)C2COc3ccccc3O2)c2ccccc2n1C (centres undefined)	-8	/	6	52	7	1
CCc1cc(C(=O)N/N=C/c2ccc(O)cc2O)c2ccccc2n1	/	1	7	94*	-22	3
COc1cc(OC)c(OC)cc1C=Cc1ccc2ccccc2n1	-2	-1	/	/	/	/
Cc1ccc(C(=O)/C=C/c2ccc3c(c2)OCCO3)c(O)c1	-8	2	-4	34	16	30
COc1cccc(CN2[C@@H](CO)[C@H](c3ccccc3)C23CN(Cc2ccccc2OC)C3)c1	-9	/	/	/	/	/
O=[N+]([O-])c1ccc(Cl)cc1Sc1nc2ccccc2o1	/	-1	-5	22	-1	67*
CCOC(=O)N1CCN(S(=O)(=O)c2ccc(C(=O)NNc3nc4ccc(Cl)cc4s3)cc2)CC1	/	-1	0	104*	-63	5
CC(C)n1cnc2c(NCc3ccccc3)cc(N[C@H](C)CO)cc21	/	-1	4	124*	-9	/
COc1cc(/C=C(\C#N)C(=O)NC2CCCCC2C)ccc1OS(=O)(=O)c1ccc(C)cc1 (centres undefined)	-14	-4	-1	157*	-20	3
O=C(Oc1ccc(Cl)c2cccnc12)c1cccc([N+](=O)[O-])c1	2	/	-5	108*	-42	27
CC1(C)CC2(CC(c3ccc(F)cc3)c3ccc(O)cc3O2)NC(=S)N1 (centres undefined)	-5	-2	1	-13	-1	-2
ClC1=C(Cl)C(Cl)=C(Cl)C1=C/C=C/c1ccccc1	-1	-3	3	103*	4	36
C[C@@H]1CCCCO[C@@H](CN(C)Cc2ccc(Cl)c(Cl)c2)[C@H](C)CN([C@@H](C)CO)C(=O)c2cc(NC(=O)Nc3ccc(F)cc3)ccc2O1	/	-9	/	/	/	/
CN(C)CCOc1ccc(/C(=C(/CCCl)c2ccccc2)c2ccccc2)cc1	3	7	16	/	-5	101*
COc1ccc2sc(-c3ccc(SC)cc3)c(C#CC(C)(C)O)c2c1	17	0	-5	105*	33	/
O=C1C=C(c2cccs2)C[C@H](c2ccccc2)[C@H]1n1nnc([N+](=O)[O-])n1	-23	/	0	149*	92*	22
O=C(/C=C/c1cccc([N+](=O)[O-])c1)c1ccco1	7	-6	-7	7	85*	-2
O=C(NNc1nc(-c2ccc(F)cc2)cs1)c1ccccc1	18	/	-9	16	-19	68*
CCN1CC(=O)N2[C@H](CO)[C@H](c3ccc(Br)cc3)[C@@H]2C1	4	/	/	/	/	/
O=C(Nc1cccc(-c2csc(Nc3cccc(C(F)(F)F)c3)n2)c1)c1ccccc1	2	5	3	130*	63	93*
COCCNC(=O)C[C@H]1CC[C@@H](NC(=O)NC2CCCC2)[C@H](CO)O1	9	3	/	/	/	/
Cc1cc(N/N=C/c2ccc(O)c(C)c2O)nc(-c2ccccc2O)n1	22	-10	-11	113*	-55	58*
Cc1nn(-c2ccc(Cl)cc2)c(=O)c2ccccc12	-1	/	-7	14	-5	4
Cc1ccc(C(=O)OCC(=O)c2c[nH]c3ccccc23)cc1	0	/	/	-6	10	-3
SMILES	FN deposition inh	PglD inh	Rtt109 HAT inh	CSC inhib	PfHsp90 set2	SKKanGAS inh
O=C(CN1CCOCC1)Nc1cccc(C(F)(F)F)c1	9	/	55*	-19	-9	-9
Oc1ccc(Cl)cc1CNc1cccc2cccnc12	14	4	15	24	-13	57*
CCCCCCc1cc2cc(-c3nnc(-c4cc(OC)c(OC)c(OC)c4)o3)c(=O)oc2cc1O	/	/	/	77*	/	36
CCCCCCCCCCCCOC(=O)C[N+](C)(C)C	5	/	/	44	/	113*
CCOC(=O)c1c2c(n(C)c1COC)C(=O)C(=O)c1ccc(Br)cc1-2	/	/	/	121*	/	88*
COc1ccc(Cl)cc1C(=O)NNC(=S)NC(=O)c1cc(-c2ccc(Cl)cc2)nc2ccccc12	13	-3	-11	21	1	71*
O=C(NNC1=Nc2cccc3cccc1c23)c1ccc(Br)cc1	0	/	-6	21	28	114*
COc1ccc(Cn2c(C(C)C)nc3sc4ccccc4c(=O)c3c2=O)cc1	-6	-2	-7	11	2	10
Cc1ccc(C(=O)NNC(=O)c2cccc(C)c2)cc1	/	-10	-2	-9	-1	-5
N#CCC(=O)Nc1ccc(C(=O)OC(C(=O)Nc2cc(C(F)(F)F)ccc2Cl)c2ccccc2)cc1 (centres undefined)	5	3	27	14	-9	61*
FC(F)(F)c1cc(CCN2C(=S)NC[C@@H]2CC2CCCCC2)cc(C(F)(F)F)c1	7	4	-7	97*	10	68*
COc1ccc(NC(=S)NNc2ccc([N+](=O)[O-])cc2S(=O)(=O)Nc2ccc(C)cc2C)cc1	-9	/	4	12	-50	65*
COc1ccc(NC(=O)N(C)C[C@H]2Oc3c(NC(=O)c4ccncc4)cccc3C(=O)N([C@H](C)CO)C[C@H]2C)cc1	-1	1	/	/	/	/
C[C@@H]1CCCCO[C@@H](CN(C)C(=O)Nc2ccc3c(c2)OCO3)[C@H](C)CN([C@@H](C)CO)C(=O)c2cc(NC(=O)CCC(F)(F)F)ccc2O1	/	-1	/	/	/	/
CCc1nnc(NC(=O)c2ccc(S(=O)(=O)N3CCCC(C)C3)cc2)s1 (centres undefined)	2	-3	-10	/	-73	4
Cc1ccc(NNC(=O)C(O)(c2cccc(C(F)(F)F)c2)c2cccc(C(F)(F)F)c2)cc1	-6	-2	-1	99*	-6	29
COc1cccc2sc3ccc(C#Cc4ccc(N)cc4)cc3c(=O)c12	1	4	-4	21	-23	76*
CC(C)NC(=O)N1CC2(C1)[C@@H](c1ccccc1)[C@H](CO)N2C(=O)C1CCC1	-8	/	/	/	/	/
CC(C)NC(=O)Nc1cccc2c1O[C@@H](CN(C)S(=O)(=O)c1cccs1)[C@@H](C)CN([C@@H](C)CO)C2=O	/	-1	/	/	/	/
C[C@@H]1CCCCO[C@@H](CN(C)C(=O)c2ccccc2)[C@@H](C)CN([C@H](C)CO)C(=O)c2cc(NC(=O)Nc3ccc4c(c3)OCO4)ccc2O1	/	4	/	/	/	/
COc1ccccc1C(=O)Nc1ccc2c(c1)C(=O)N(C)C[C@H](OC)[C@@H](C)CN[C@@H](C)CO2	23	2	/	/	/	/
